Source: ChEMBL document CHEMBL5247578, “Effective synthesis of benzimidazoles-imidazo[1,2-a]pyrazine conjugates: A comparative study of mono-and bis-benzimidazoles for antitumor activity” (Eur J Med Chem, 2019)

How the values were obtained:
[1] = test system: Calf thymus DNA; test: Binding affinity to calf thymus DNA assessed as binding constant at temperature of 298 K by Stern-Volmer quenching plot based fluorescence spectroscopic method; format: nucleic-acid assay; settings: Bos taurus
[2] = test system: 786-0; test: Antiproliferative activity against human 786-0 cells assessed as cell growth at 0.00000001 M incubated for 48 hrs by SRB assay relative to control; format: functional; settings: dose 10 nM, read-out: Activity
In short: (§1)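 NCI-60 five-dose screen over 10^-4–10^-8 M (10-fold dilutions). Cells grown in RPMI 1640 with 5% FBS and 2 mM L-glutamine, seeded at 5,000–40,000 cells/well and preincubated 24 h. Drug from DMSO stock, 48 h at 37 °C, 5% CO2. Adherent cells TCA-fixed and stained with 0.4% SRB; A515 read. Percent growth = (Ti−Tz)/(C−Tz)×100, or (Ti−Tz)/Tz×100 when Ti<Tz.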

[3] = test system: SK-MEL-5; test: Antiproliferative activity against human SK-MEL-5 cells assessed as cell growth at 0.00000001 M incubated for 48 hrs by SRB assay relative to control; format: functional; settings: dose 10 nM, read-out: Activity
[4] = test system: SR; test: Antiproliferative activity against human SR cells assessed as cell growth at 0.00000001 M incubated for 48 hrs by SRB assay relative to control; format: functional; settings: dose 10 nM, read-out: Activity
[5] = test system: A549; test: Antiproliferative activity against human A549 cells assessed as cell growth at 0.00000001 M incubated for 48 hrs by SRB assay relative to control; format: functional; settings: dose 10 nM, read-out: Activity; in short: as §1
[6] = test system: HCT-15; test: Antiproliferative activity against human HCT-15 cells assessed as cell growth at 0.00000001 M incubated for 48 hrs by SRB assay relative to control; format: functional; settings: dose 10 nM, read-out: Activity
In short: (§2)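 NCI-60 five-dose screen (10^-4 to 10^-8 M). Cells grown in RPMI 1640 with 5% FBS and 2 mM L-glutamine, plated at 5,000-40,000 cells/well and preincubated 24 h. Drug given from DMSO stock, then 48 h at 37 °C, 5% CO2. For adherent lines, cells fixed with cold TCA, SRB-stained and read at 515 nm. Percent growth taken against time-zero and untreated control.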

[7] = test system: KM12; test: Antiproliferative activity against human KM12 cells assessed as cell growth inhibition by measuring lethal concentration incubated for 48 hrs by sulforhodamine B assay; format: functional; settings: read-out: LC50 (the source's name)
[8] = test system: MDA-MB-468; test: Growth inhibition against human MDA-MB-468 cells assessed as total growth inhibitory concentration incubated for 48 hrs by sulforhodamine B assay; format: functional
[9] = test system: PC-3; test: Growth inhibition against human PC-3 cells assessed as total growth inhibitory concentration incubated for 48 hrs by sulforhodamine B assay; format: functional
[10] = test system: TK-10; test: Growth inhibition against human TK-10 cells assessed as total growth inhibitory concentration incubated for 48 hrs by sulforhodamine B assay; format: functional
[11] = test system: UACC-257; test: Growth inhibition against human UACC-257 cells assessed as total growth inhibitory concentration incubated for 48 hrs by sulforhodamine B assay; format: functional
[12] = test system: KM12; test: Growth inhibition against human KM12 cells assessed as total growth inhibitory concentration incubated for 48 hrs by sulforhodamine B assay; format: functional
[13] = test system: A549; test: Growth inhibition against human A549 cells assessed as total growth inhibitory concentration incubated for 48 hrs by sulforhodamine B assay; format: functional
[14] = test system: RXF 393; test: Growth inhibition against human RXF 393 cells incubated for 48 hrs by sulforhodamine B assay; format: functional
[15] = test system: OVCAR-8; test: Growth inhibition against human OVCAR-8 cells incubated for 48 hrs by sulforhodamine B assay; format: functional
[16] = test system: UACC-62; test: Growth inhibition against human UACC-62 cells incubated for 48 hrs by sulforhodamine B assay; format: functional
[17] = test system: SK-MEL-28; test: Growth inhibition against human SK-MEL-28 cells incubated for 48 hrs by sulforhodamine B assay; format: functional
[18] = test system: SK-MEL-2; test: Growth inhibition against human SK-MEL-2 cells incubated for 48 hrs by sulforhodamine B assay; format: functional
[19] = test system: HOP-92; test: Growth inhibition against human HOP-92 cells incubated for 48 hrs by sulforhodamine B assay; format: functional
[20] = test system: EKVX; test: Growth inhibition against human EKVX cells incubated for 48 hrs by sulforhodamine B assay; format: functional
[21] = test system: MDA-MB-468; test: Antiproliferative activity against human MDA-MB-468 cells assessed as cell growth at 0.00000001 M incubated for 48 hrs by SRB assay relative to control; format: functional; settings: dose 10 nM, read-out: Activity
[22] = test system: HCT-116; test: Antiproliferative activity against human HCT-116 cells assessed as cell growth at 0.0000001 M incubated for 48 hrs by SRB assay relative to control; format: functional; settings: dose 100 nM, read-out: Activity; in short: as §2
[23] = test system: SF-295; test: Antiproliferative activity against human SF-295 cells assessed as cell growth at 0.0000001 M incubated for 48 hrs by SRB assay relative to control; format: functional; settings: dose 100 nM, read-out: Activity
[24] = test system: SNB-75; test: Antiproliferative activity against human SNB-75 cells assessed as cell growth at 0.0000001 M incubated for 48 hrs by SRB assay relative to control; format: functional; settings: dose 100 nM, read-out: Activity
[25] = test system: LOX IMVI; test: Antiproliferative activity against human LOX IMVI cells assessed as cell growth at 0.0000001 M incubated for 48 hrs by SRB assay relative to control; format: functional; settings: dose 100 nM, read-out: Activity
[26] = test system: MDA-MB-435; test: Antiproliferative activity against human MDA-MB-435 cells assessed as cell growth at 0.0000001 M incubated for 48 hrs by SRB assay relative to control; format: functional; settings: dose 100 nM, read-out: Activity
[27] = test system: SN12C; test: Antiproliferative activity against human SN12C cells assessed as cell growth at 0.0000001 M incubated for 48 hrs by SRB assay relative to control; format: functional; settings: dose 100 nM, read-out: Activity
[28] = test system: DU-145; test: Antiproliferative activity against human DU-145 cells assessed as cell growth at 0.0000001 M incubated for 48 hrs by SRB assay relative to control; format: functional; settings: dose 100 nM, read-out: Activity; in short: as §1
[29] = test system: BT-549; test: Antiproliferative activity against human BT-549 cells assessed as cell growth at 0.0000001 M incubated for 48 hrs by SRB assay relative to control; format: functional; settings: dose 100 nM, read-out: Activity; in short: as §1
[30] = test system: SK-MEL-5; test: Antiproliferative activity against human SK-MEL-5 cells assessed as cell growth at 0.000001 M incubated for 48 hrs by SRB assay relative to control; format: functional; settings: read-out: Activity
[31] = test system: RXF 393; test: Antiproliferative activity against human RXF 393 cells assessed as cell growth at 0.000001 M incubated for 48 hrs by SRB assay relative to control; format: functional; settings: read-out: Activity
[32] = test system: DU-145; test: Antiproliferative activity against human DU-145 cells assessed as cell growth at 0.000001 M incubated for 48 hrs by SRB assay relative to control; format: functional; settings: read-out: Activity; in short: as §2
[33] = test system: OVCAR-4; test: Antiproliferative activity against human OVCAR-4 cells assessed as cell growth at 0.00001 M incubated for 48 hrs by SRB assay relative to control; format: functional; settings: read-out: Activity
[34] = test system: OVCAR-8; test: Antiproliferative activity against human OVCAR-8 cells assessed as cell growth at 0.00001 M incubated for 48 hrs by SRB assay relative to control; format: functional; settings: read-out: Activity
[35] = test system: MOLT-4; test: Antiproliferative activity against human MOLT-4 cells assessed as cell growth at 0.0001 M incubated for 48 hrs by SRB assay relative to control; format: functional; settings: read-out: Activity
[36] = test system: EKVX; test: Antiproliferative activity against human EKVX cells assessed as cell growth at 0.0001 M incubated for 48 hrs by SRB assay relative to control; format: functional; settings: read-out: Activity; in short: as §2
[37] = test system: HCT-116; test: Antiproliferative activity against human HCT-116 cells assessed as cell growth at 0.0001 M incubated for 48 hrs by SRB assay relative to control; format: functional; settings: read-out: Activity; in short: as §2

SMILES | Kb [1] | growth at 0.01 µM [2] [%] | growth at 0.01 µM [3] [%] | growth at 0.01 µM [4] [%] | growth at 0.01 µM [5] [%] | growth at 0.01 µM [6] [%] | CC50 [7] [nM] | TGI [8] [nM] | TGI [9] [nM] | TGI [10] [nM] | TGI [11] [nM] | TGI [12] [nM] | TGI [13] [nM] | GI50 [14] [nM] | GI50 [15] [nM] | GI50 [16] [nM] | GI50 [17] [nM] | GI50 [18] [nM] | GI50 [19] [nM] | GI50 [20] [nM] | other results
COc1ccc(-c2cn3ccnc3c(-c3ccc4ncn(C5CCCCC5)c4c3)n2)cc1 | 36.5 10^4/M | 87 | 98 | 102 | 102 | 94 | > 100000 | > 100000 | > 100000 | 68900 | > 100000 | > 100000 | > 100000 | 1300 | 3160 | 434 | 2100 | 944 | 1180 | 3040 | growth at 0.01 µM [21]: 93%; growth at 0.1 µM [22]: 91%; growth at 0.1 µM [23]: 91%; growth at 0.1 µM [24]: 82%; growth at 0.1 µM [25]: 92%; growth at 0.1 µM [26]: 92%; growth at 0.1 µM [27]: 100%; growth at 0.1 µM [28]: 102%; growth at 0.1 µM [29]: 88%; growth at 1 µM [30]: 41%; growth at 1 µM [31]: 57%; growth at 1 µM [32]: 51%; growth at 10 µM [33]: 35%; growth at 10 µM [34]: 8%; growth at 100 µM [35]: 22%; growth at 100 µM [36]: 26%; growth at 100 µM [37]: -29%
c1ccc(Cn2cnc3ccc(-c4nc(-c5ccc6c(c5)ncn6C5CCCCC5)cn5ccnc45)cc32)cc1 | 9.58 10^4/M | 86 | 101 | 98 | 105 | 92 | > 100000 | 4430 | 7550 | > 100000 | 4310 | 4930 | 4970 | 1220 | 2600 | 1980 | 2430 | 2020 | 1250 | 1750 | growth at 0.01 µM [21]: 100%; growth at 0.1 µM [22]: 93%; growth at 0.1 µM [23]: 92%; growth at 0.1 µM [24]: 82%; growth at 0.1 µM [25]: 94%; growth at 0.1 µM [26]: 98%; growth at 0.1 µM [27]: 101%; growth at 0.1 µM [28]: 98%; growth at 0.1 µM [29]: 92%; growth at 1 µM [30]: 80%; growth at 1 µM [31]: 62%; growth at 1 µM [32]: 93%; growth at 10 µM [33]: 1%; growth at 10 µM [34]: -23%; growth at 100 µM [35]: 4%; growth at 100 µM [36]: 14%; growth at 100 µM [37]: -33%
